Measurements reported in ChEMBL document CHEMBL4613248, “Twelfth-Position Deuteration of Nevirapine Reduces 12-Hydroxy-Nevirapine Formation and Nevirapine-Induced Hepatocyte Death” (J Med Chem, 2020).

Experiments:
[1] = Drug metabolism in C57BL/6J mouse primary hepatocytes assessed as Cytochrome P450-mediated formation of 8-OHD3NVP at 10 uM incubated for 24 hrs by uHPLC-MS analysis; format: ADME, cell-based
Method in brief: (§1)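 Fresh hepatocytes from male C57BL/6J mice (8–13 weeks), adhered overnight, then 10 μM substrate or vehicle (0.1% DMSO) for 24 h. Medium extracted with acetonitrile (50% final), dried, reconstituted in methanol; uHPLC-Orbitrap targeted SIM plus PRM (monooxygenated metabolites) or high-resolution ions (O-glucuronides, 459.1510/462.1700 ±5 ppm); four experimental replicates.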

[2] = Drug metabolism in C57BL/6J mouse primary hepatocytes assessed as O-GlucNVP metabolite formation at 10 uM incubated for 24 hrs by uHPLC-MS analysis; format: ADME, cell-based, Hepatocyte; method in brief: as §1
[3] = target: T1, Cytochrome P450 1A1 (Homo sapiens, UniProt P04798); assay: Drug metabolism assessed as human CYP1A1-mediated formation of 12-OHNVP at 10 uM pre-incubated for 30 mins followed by addition of NADPH regenerating reagents by uHPLC-MS analysis; format: ADME; settings: recombinant enzyme
T1 sequence (P04798 whole entry): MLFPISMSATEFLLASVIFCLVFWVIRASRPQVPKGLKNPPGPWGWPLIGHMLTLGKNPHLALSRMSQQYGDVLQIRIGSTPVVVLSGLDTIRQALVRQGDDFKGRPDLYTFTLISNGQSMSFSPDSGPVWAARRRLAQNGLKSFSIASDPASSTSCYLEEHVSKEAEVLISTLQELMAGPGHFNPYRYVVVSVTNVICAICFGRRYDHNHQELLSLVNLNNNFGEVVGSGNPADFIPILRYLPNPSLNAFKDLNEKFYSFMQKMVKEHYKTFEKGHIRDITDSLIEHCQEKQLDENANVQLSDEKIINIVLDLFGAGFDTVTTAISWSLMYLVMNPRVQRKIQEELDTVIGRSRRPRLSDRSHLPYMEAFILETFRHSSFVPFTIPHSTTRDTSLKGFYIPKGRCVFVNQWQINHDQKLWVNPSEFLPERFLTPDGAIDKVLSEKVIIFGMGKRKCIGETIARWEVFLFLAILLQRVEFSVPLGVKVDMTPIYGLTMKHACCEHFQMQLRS
Method in brief: (§2)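 Insect-cell microsomes with single cDNA-expressed human P450 (100 nM) in 0.1 M potassium phosphate; 10 μM substrate prewarmed 5 min at 37 °C with NADPH-regenerating system, reaction started by adding microsomes; 30 min at 37 °C, 0.1% DMSO. Stopped, dried, reconstituted in methanol; triple-quadrupole SRM (12-OH 283.1→223.0, 2-OH 283.1→160.9, 3-OH 283.1→241.9), peak height; three replicates, mean ± SD.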

[4] = target: T2, Cytochrome P450 3A4 (Homo sapiens, UniProt P08684); assay: Drug metabolism assessed as human CYP3A4-mediated formation of 12-OHNVP at 10 uM pre-incubated for 30 mins followed by addition of NADPH regenerating reagents by uHPLC-MS analysis; format: ADME; settings: recombinant enzyme; method in brief: as §2
[5] = target: T2, Cytochrome P450 3A4; assay: Drug metabolism assessed as human CYP3A4-mediated formation of 2-OHNVP at 10 uM pre-incubated for 30 mins followed by addition of NADPH regenerating reagents by uHPLC-MS analysis; format: ADME; settings: recombinant enzyme; method in brief: as §2
[6] = test system: Cytochrome P450; assay: Drug metabolism in human liver microsomes assessed as Cytochrome P450-mediated formation of 3-OHNVP formation at 5 to 400 uM in presence of NADPH regenerating reagents by uHPLC-MS/MS analysis; format: ADME
Method in brief: (§3)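 Pooled human liver microsomes (2.5 mg/mL) with NADPH-regenerating system, substrate 5–400 μM, 30 min at 37 °C, 0.1% DMSO (0.2% at 400 μM); 2- and 3-OH metabolites by uHPLC-MS/MS Orbitrap; three replicates, mean ± SD.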

[7] = test system: Cytochrome P450; assay: Drug metabolism in human liver microsomes assessed as Cytochrome P450-mediated formation of 2-OHNVP formation at 5 to 400 uM in presence of NADPH regenerating reagents by uHPLC-MS/MS analysis; format: ADME; method in brief: as §3
[8] = test system: Hepatocyte; assay: Toxicity in C57BL/6J mouse primary hepatocytes assessed as reduction in cell viability by measuring EtBr-positive cell nuclei level at 400 uM incubated for 8 hrs by EtBr/AcrO staining based assay (reference value: 19%)
Method in brief: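 Fresh male C57BL/6J mouse hepatocytes on collagen-coated coverslips, 400 μM compound or vehicle (0.2% DMSO) for 8 h; 10 μM staurosporine as positive control. Ethidium bromide/acridine orange costaining, imaging, percentage of EtBr-positive nuclei scored as dead cells; unpaired two-tailed t test.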

[9] = test system: Hepatocyte; assay: Induction of change in Slc9a3r1 protein expression in C57BL/6J mouse primary hepatocytes at 400 uM incubated for 8 hrs by relative-quantitation label-free proteomics analysis relative to NVP; format: cell-based
Method in brief: (§4)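 Fresh primary hepatocytes from male C57BL/6J mice aged 8–13 weeks, adhered overnight, then given fresh medium containing compound (400 μM), NVP (400 μM) or vehicle (0.2% DMSO) for 8 h. Lysate reduced (DTT) and alkylated (iodoacetamide), acetone-precipitated and digested with trypsin. Label-free Top10 nanoLC-MS with precursor ion area quantitation; unpaired t test P values, Cohen's d effect size.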

[10] = test system: Hepatocyte; assay: Induction of change in Tf protein expression in C57BL/6J mouse primary hepatocytes at 400 uM incubated for 8 hrs by relative-quantitation label-free proteomics analysis relative to NVP; format: cell-based; method in brief: as §4
[11] = test system: Hepatocyte; assay: Induction of change in Slc22a28 protein expression in C57BL/6J mouse primary hepatocytes at 400 uM incubated for 8 hrs by relative-quantitation label-free proteomics analysis relative to NVP; format: cell-based; method in brief: as §4
[12] = test system: Hepatocyte; assay: Induction of change in Acot13 protein expression in C57BL/6J mouse primary hepatocytes at 400 uM incubated for 8 hrs by relative-quantitation label-free proteomics analysis relative to NVP; format: cell-based; method in brief: as §4
[13] = test system: Hepatocyte; assay: Induction of change in RBM39 protein expression in human primary hepatocytes at 10 uM incubated for 48 hrs by relative-quantitation label-free proteomics analysis relative to NVP; format: cell-based
Method in brief: as §4, with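 “Cryoplateable pooled human” for “Fresh primary”, “(10 mixed-sex donors per pool; three pools),” for “from male C57BL/6J mice aged 8–13 weeks,”, “(10” for “(400”, “(0.1%” for “(0.2%”, “48” for “8”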

[14] = test system: Hepatocyte; assay: Induction of change in KARS protein expression in human primary hepatocytes at 10 uM incubated for 48 hrs by relative-quantitation label-free proteomics analysis relative to NVP; format: cell-based
Method in brief: as §4, with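 “Cryoplateable pooled human” for “Fresh primary”, “(10 mixed-sex donors per pool; three pools),” for “from male C57BL/6J mice aged 8–13 weeks,”, “(10” for “(400”, “(0.1%” for “(0.2%”, “48” for “8”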

[15] = test system: Hepatocyte; assay: Induction of change in ACSF3 protein expression in human primary hepatocytes at 10 uM incubated for 48 hrs by relative-quantitation label-free proteomics analysis relative to NVP; format: cell-based
Method in brief: as §4, with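 “Cryoplateable pooled human” for “Fresh primary”, “(10 mixed-sex donors per pool; three pools),” for “from male C57BL/6J mice aged 8–13 weeks,”, “(10” for “(400”, “(0.1%” for “(0.2%”, “48” for “8”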

[16] = test system: Hepatocyte; assay: Induction of change in SARNP protein expression in human primary hepatocytes at 10 uM incubated for 48 hrs by relative-quantitation label-free proteomics analysis relative to NVP; format: cell-based
Method in brief: as §4, with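 “Cryoplateable pooled human” for “Fresh primary”, “(10 mixed-sex donors per pool; three pools),” for “from male C57BL/6J mice aged 8–13 weeks,”, “(10” for “(400”, “(0.1%” for “(0.2%”, “48” for “8”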

[17] = test system: Hepatocyte; assay: Induction of change in ALAD protein expression in human primary hepatocytes at 10 uM incubated for 48 hrs by relative-quantitation label-free proteomics analysis relative to NVP; format: cell-based
Method in brief: as §4, with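 “Cryoplateable pooled human” for “Fresh primary”, “(10 mixed-sex donors per pool; three pools),” for “from male C57BL/6J mice aged 8–13 weeks,”, “(10” for “(400”, “(0.1%” for “(0.2%”, “48” for “8”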

[18] = test system: Hepatocyte; assay: Induction of change in AKAP2 protein expression in human primary hepatocytes at 10 uM incubated for 48 hrs by relative-quantitation label-free proteomics analysis relative to NVP; format: cell-based
Method in brief: as §4, with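 “Cryoplateable pooled human” for “Fresh primary”, “(10 mixed-sex donors per pool; three pools),” for “from male C57BL/6J mice aged 8–13 weeks,”, “(10” for “(400”, “(0.1%” for “(0.2%”, “48” for “8”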

T2 sequence (P08684 whole entry): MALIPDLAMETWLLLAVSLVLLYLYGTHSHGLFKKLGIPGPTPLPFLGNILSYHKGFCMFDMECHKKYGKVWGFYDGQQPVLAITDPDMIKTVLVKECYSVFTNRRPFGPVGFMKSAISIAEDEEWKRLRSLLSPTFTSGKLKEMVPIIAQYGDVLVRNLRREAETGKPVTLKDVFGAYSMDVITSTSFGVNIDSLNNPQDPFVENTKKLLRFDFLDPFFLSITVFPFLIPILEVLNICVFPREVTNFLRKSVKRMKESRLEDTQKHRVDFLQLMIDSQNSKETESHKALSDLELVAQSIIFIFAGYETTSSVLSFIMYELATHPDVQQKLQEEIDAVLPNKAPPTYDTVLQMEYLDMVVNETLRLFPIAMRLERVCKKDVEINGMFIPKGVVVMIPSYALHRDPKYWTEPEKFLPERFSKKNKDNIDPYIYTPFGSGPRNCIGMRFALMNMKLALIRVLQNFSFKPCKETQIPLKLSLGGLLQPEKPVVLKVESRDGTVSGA

[2H]C([2H])([2H])c1ccnc2c1NC(=O)c1cccnc1N2C1CC1
Drug metabolism [1]: Metabolite_Notdetected | Drug metabolism [2]: Metabolite_Detected | Drug metabolism [3]: Metabolite_Detected | Drug metabolism [4]: Metabolite_Detected | Drug metabolism [5]: Metabolite_Detected | Drug metabolism [6]: Metabolite_Detected | Drug metabolism [7]: Metabolite_Detected | Activity [8]: 36.8% | fold change (FC) [9]: 2.5 | fold change (FC) [10]: -1.52 | fold change (FC) [11]: -1.66 | fold change (FC) [12]: -1.97 | fold change (FC) [13]: 1.7 | fold change (FC) [14]: -1.42 | fold change (FC) [15]: -1.63 | fold change (FC) [16]: -1.65 | fold change (FC) [17]: -1.86 | fold change (FC) [18]: -2.67
